High-throughput results from PubChem.
Many of the other results were omitted from the sample, so hits are more common in it than they were.
T cruzi inh = T. cruzi replication inhibition | T. cruzi beta-gal in NIH3T3, luminescence, 90 h | inhibition, % (test concentration not listed) | 1.4% of 300,000 active | AID 1885;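 active means mean inhibition across valid replicates above about 55%, limit read from the data; inconclusive means mean below that limit but half or more replicates reach it; inactive means mean below it, under half of replicates reach it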;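 further: signal also drops with host cell toxicity which is not excluded here; 0% = plate median of DMSO wells and 100% = zero luminescence signal; higher percent means less beta-gal luminescence so fewer parasites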
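System – NIH/3T3 host cells with β-galactosidase reporter T. cruzi · Doses – single 50 nL compound addition per well in DMSO · Reagent – 5000 T. cruzi trypomastigotes/well · Medium – Low-serum DMEM with 2% FBS · Timing – ≥90 h infection period, 3 h prior cell attachment · Evaluation – parasite load inhibition, % · Technique – GalScreen luminescence, 60 min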
Lmaj promast = inhibitors of Leishmania major promastigote growth; Leishmania major promastigotes, resazurin fluorescence viability; inhibition, % at 10 µM; AID 1063; 9% of 200,000 active; in the data active means inhibition above about 50%;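 further: promastigotes grown with compound for 44 hours at 28 °C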
Calb FLC = affects C. albicans growth with fluconazole; 0.57% of 300,000 active; AID 1979; growth inhibition, % (test concentration not listed); C. albicans CaCi-2 + fluconazole, Alamar Blue growth, 48 h;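 active means growth inhibition above about 58% in most replicates, limit read from the data, passing the limit was not always enough; inconclusive means exactly half the replicates above a set limit; inactive means most replicates below a set limit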;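 further: all wells also contain fluconazole at 8 µg/ml as a sub-toxic cotreatment; 0% = median of DMSO wells and 100% = median of geldanamycin control wells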
PolyA inhibitor = blocks polyadenylation in yeast reporter cells; AID 1875; activity score, % at 12 µM; 0.02% of 300,000 active; S. cerevisiae SKY197-pL101 polyadenylation reporter, beta-gal luminescence; efflux-impaired pdr1/pdr3 knockout yeast; score 100 = 6 SD above DMSO;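 active means lowest replicate activity score at least 50, where 100 means six control SD above control mean; inconclusive means lowest score under 50 but half or more replicates reach 50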;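 further: yeast exposed to compound for 9 h at 30 °C; higher score means more reporter readthrough which indicates perturbed polyadenylation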
NALP1 inh = inhibitors of NALP1 inflammasome in yeast | S. cerevisiae NALP1/ASC/caspase-1 growth, X-gal OD620, 72 h | inhibition, % at 10 µM | 0.61% of 280,000 active; in the data active means inhibition mostly above about 24%, no sharp cut-off; inactive means mostly below about 32%
NALP3 yeast inh = NALP3 inhibition in yeast; inhibition, % at 10 µM; 0.39% of 330,000 active; Yeast reconstituted NLRP3/ASC/caspase-1, beta-gal luminescence, 24 h; AID 2825;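 active means inhibition of 50% or more; inactive means inhibition below 50%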;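 further: plate controls were induced DMSO wells for no effect and uninduced yeast grown without galactose for full effect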
The depositor's hits bear a star; ? = inconclusive; nt = not tested or not shown.

SMILES	T cruzi inh	Lmaj promast	Calb FLC	PolyA inhibitor	NALP1 inh	NALP3 yeast inh
CCOc1cc(S(=O)(=O)NCC2OCCc3ccccc32)c(OCC)cc1-n1cnnn1 (configuration not stated)	19.5	-2.5	20.4	-8.8	-0.3	18.4
COc1cccc(CC2(CO)CCCN(Cc3ccc(C)s3)C2)c1 (configuration not stated)	57.9*	66.7*	-14.4	10.5	0.3	19.2
CC(=O)Nc1ccc(NC(=O)c2ccc(COc3ccccc3Br)o2)cc1	-8.7	nt	-4.5	-6.8	19.3	2.9
Cc1ccc(OC(C)C(=O)Nc2ccc(F)cc2)c([N+](=O)[O-])n1 (configuration not stated)	nt	nt	nt	nt	nt	8.5
N#C/C(=C/c1ccc(N2CCCCCC2)o1)c1ccc(Cl)cc1	65.2*	16.7	6.0	-47.8	18.1	34.7
COC(=O)Nc1cc(C)nc2ccccc12	1.9	55.3*	7.4	-0.5	18.4	6.1
CC(C)(C)C1CCc2onc(C(=O)Nc3cnn(Cc4ccc(F)cc4)c3)c2C1 (configuration not stated)	26.3	2.2	0.2	-5.5	34.2	7.6
CCOC(=O)C1(CCOc2ccccc2)CCN(Cc2cnc(C)s2)CC1	29.6	78.9*	-22.6	-12.8	16.4	24.9
CCCOc1ccc(C(C(=O)OCCN(CC)CC)c2ccccc2)cc1 (configuration not stated)	5.5	98.6*	8.2	10.4	27.3	10.3
COc1ccc(NS(=O)(=O)c2ccc(N3CCCC3)c(NC(=S)Nc3ccc(SC(F)F)cc3)c2)cc1	5.7	86.5*	-21.1	6.7	-16.7	10.2
Cc1c(Cc2ccccc2)sc(NC(=O)C(C)(C)C)c1C(N)=O	26.0	5.9	-7.2	-11.3	-2.9	4.7
Cc1ccc(C(OCC(C)(C)C[N+](C)(C)C)c2ccccc2)cc1 (configuration not stated)	32.7	100.0*	-61.0	-4.1	7.2	10.8
O=C(O)C1CSC(c2ccccc2Cl)N1C(=O)c1ccc(Cl)cc1 (configuration not stated)	-5.8	-5.8	16.0	19.1	28.1	13.2
CCOc1ccc2c(c1)c1nnc(SCC(=O)NC3CC3)nc1n2C	-12.4	nt	10.3	-2.8	10.1	27.4
COc1cc2nc(N(CCCN(C)C)C(=O)c3ccc(S(=O)(=O)N(C)C4CCCCC4)cc3)sc2cc1OC	50.3	nt	3.3	15.2	nt	19.7
O=C(c1ccccc1)c1ccc(OCCCCN2CCCCC2)cc1	20.2	97.7*	-10.0	9.2	2.8	-2.8
Cc1cc(C)cc(NC(=O)COc2ccc3c(C)c(Cc4ccccc4)c(=O)oc3c2)c1	12.4	93.9*	22.8	16.4	9.0	4.9
O=C(NCc1cccnc1)C(=O)NCC(c1ccco1)N1CCN(c2ccccc2F)CC1 (configuration not stated)	3.6	55.9*	15.9	9.7	16.8	5.4
CCN(CC)c1ccc(N=Cc2ccc(N(CC)CC)cc2O)cc1	74.2*	99.8*	78.2*	-56.7	10.2	29.5
COc1ccc(S(=O)(=O)N(C)c2ccc(C(=O)NCc3ccccn3)cc2)cc1OC	-6.9	nt	-5.7	-0.1	10.9	10.8
O=C(CN(C(=O)c1ccc(Cl)cc1)C1CCCCC1)Nc1ccc(Cl)c([N+](=O)[O-])c1	42.0	85.1*	-0.7	10.5	nt	4.6
CCOC(=O)c1c(-c2cccs2)csc1NC(=O)CN1CCOCC1	32.8	4.3	-7.9	-9.9	15.3	23.7
Cc1ccc2c(c1)N(C(C)C(=O)NCc1cccs1)C(=O)CO2 (configuration not stated)	-0.2	-6.2	-14.1	8.3	-2.0	9.5
CCC(CC)C1C(C#N)=C(N)Oc2n[nH]c(-c3ccccc3)c21 (configuration not stated)	-6.9	31.8	3.7	-18.6	10.2	4.6
COC(=O)c1ccc(C(=O)OC)c(NC(=O)c2cccnc2)c1	-4.5	nt	-0.8	-6.5	21.7	14.4
SMILES	T cruzi inh	Lmaj promast	Calb FLC	PolyA inhibitor	NALP1 inh	NALP3 yeast inh
O=C(Nc1ccccc1Cl)c1ccc(=O)[nH]n1	-4.8	nt	58.0	-2.5	19.5	25.4
N#Cc1c(Cl)nsc1NC(=O)c1ccccc1	-26.4	9.5	106.2*	-9.7	-6.3	26.2
Oc1[nH]c2ccccc2c1N=NC(=S)N1CCOCC1	56.5*	nt	-9.9	2.8	-2.6	25.9
O=[N+]([O-])c1ccc(NCCCNS(=O)(=O)c2ccc(Cl)cc2)c(Cl)c1	2.4	94.5*	-5.0	1.7	28.0	7.2
Cc1ccc(OCC(=O)N/N=C\c2ccc(C)o2)c([N+](=O)[O-])c1	0.0	6.0	-8.5	4.9	4.3	nt
CC(SCc1ccccc1)C(=O)N/N=C/c1ccc2c(c1)OCO2 (configuration not stated)	3.2	75.2*	5.2	-0.1	29.0	16.1
C/C(=N\NC(=O)c1cc(C2CC2)nc2ccccc12)c1ccc(O)cc1O	9.4	nt	101.5*	2.8	11.8	27.4
COc1ccc(OCC(O)CN2CCN(c3ccccc3)CC2)cc1 (configuration not stated)	1.9	20.8	-8.8	5.4	18.1	28.0
COc1cccc(C2CC(c3ccc(Cl)cc3)Nc3nc(N)nn32)c1 (configuration not stated)	28.1	-8.8	5.2	-5.3	9.4	9.7
CNC(=O)c1c(NC(=O)c2ccc(S(=O)(=O)N(C)c3ccccc3)cc2)sc2c1CCN(C(C)C)C2	29.3	nt	-3.3	9.3	0.2	19.6
COc1ccc(C(=O)N2CCN(c3ccc(C(C)=O)cc3)CC2)cc1S(=O)(=O)N1CCCC1	nt	nt	nt	nt	nt	24.8
CC1CN(C(=O)CCC(=O)NCc2ccc(Cl)cc2)c2ccccc2O1 (configuration not stated)	-7.3	nt	-4.6	-3.2	6.9	16.2
CC1CC(C)CN(CCCOc2ccccc2[N+](=O)[O-])C1 (configuration not stated)	4.3	81.0*	-3.2	-17.8	28.9	21.2
CC1CC(C)CN(S(=O)(=O)c2cc(C(=O)O)c(Cl)s2)C1 (configuration not stated)	-13.8	-3.5	6.2	10.0	31.8	8.9
COc1cccc(/C=N/N2CCN(c3ccccc3OC)CC2)c1	-10.7	-4.3	39.2	10.0	43.7	13.2
CCCCCC1(C)NC(=S)N(c2ccccc2)N1 (configuration not stated)	2.1	53.3*	nt	-1.4	-1.6	9.8
O=C(c1nc(-c2ccccc2)n(-c2ccccc2)n1)N1CCN(S(=O)(=O)c2ccccc2)CC1	4.2	57.7*	24.6	-8.6	22.9	-0.2
CCN(C(=O)CSc1nnc(-c2cccs2)n1CC)C1CCS(=O)(=O)C1 (configuration not stated)	2.5	nt	-7.3	0.6	nt	11.3
COc1cccc(C2CC(c3cccc(OC)c3)n3nc(N)nc3N2)c1 (configuration not stated)	7.0	-10.7	-0.3	-4.7	27.9	7.6
COc1cc(SC#N)ccc1N=Cc1c(C)[nH]n(-c2ccc(Cl)cc2)c1=O	21.4	32.3	-5.1	16.7	26.6	24.6
CCOc1ccccc1N(C(=O)c1snc(C(N)=O)c1N)C(C(=O)NC1CCCC1)c1ccco1 (configuration not stated)	15.1	75.6*	-13.7	-20.3	8.0	11.5
CC(C)(C)Nc1nc(NN)nc(NC(C)(C)C)n1	?	81.0*	26.3	4.8	7.2	3.8
Cc1cccc(NC(=S)NC(C)CCc2ccccc2)c1 (configuration not stated)	5.0	78.1*	-20.8	4.9	30.8	28.4
